Experimental data as given in ChEMBL document CHEMBL1122854, “Novel bis[1,6-dihydro-6,6-dimethyl-1,3,5-triazine-2,4-diamines] as antitrypanosomal agents” (1985).
Where “and” joins values, the source holds several entries; their conditions need not be identical. Equal values may be shown once.

Key:
[1] = tested on: Trypanosoma brucei rhodesiense; assay: Antitrypanosomal activity against Trypanosoma rhodesiense infections in mice, 424 mg/kg administered subcutaneously; type: functional; conditions: route subcutaneous
Outline: (§1)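 IUR/HA Swiss mice (six weeks old, 30-32 g) infected i.p. with Wellcome CT strain T. rhodesiense. A single subcutaneous dose in peanut oil was given about 2 h after inoculation, with five mice per dose level. Positive control was stilbamidine or 2-hydroxystilbamidine isethionate at 40 mg/kg. Deaths before day 4 were scored toxic, and 30-day survivors cured.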

Mus musculus [2] = assay: Antitrypanosomal activity was evaluated against Trypanosoma rhodesiense infections in mice, at dose 13 mg/kg, administered subcutaneously;Toxic; type: functional; conditions: route subcutaneous; outline: as §1
[3] = tested on: Trypanosoma brucei rhodesiense; assay: Antitrypanosomal activity was evaluated against Trypanosoma rhodesiense infections in mice, at dose 26 mg/kg, administered subcutaneously; type: functional; conditions: route subcutaneous; outline: as §1
[4] = tested on: Trypanosoma brucei rhodesiense; assay: (§2) Antitrypanosomal activity was evaluated against Trypanosoma rhodesiense infections in mice, at dose 106 mg/kg, administered subcutaneously; type: functional; conditions: route subcutaneous; outline: as §1
[5] = tested on: Trypanosoma brucei rhodesiense; assay: Antitrypanosomal activity was evaluated against Trypanosoma rhodesiense infections in mice, at dose 1.6 mg/kg, administered subcutaneously; type: functional; conditions: route subcutaneous
Outline: (§3)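 Six-week-old IUR/HA Swiss mice (30-32 g), 5 per dose, infected ip with 0.5 mL of a 1:50 000 dilution of heparinized heart blood from donor mice infected 3 days before (Wellcome CT strain). Single sc dose in peanut oil about 2 h post-inoculation. Deaths before day 4 counted toxic. ΔMST versus untreated controls; survivors at 30 days counted cured.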

[6] = tested on: Trypanosoma brucei rhodesiense; assay: Antitrypanosomal activity against Trypanosoma rhodesiense infections in mice, 3.3 mg/kg administered subcutaneously; type: functional; conditions: route subcutaneous; outline: as §3
[7] = tested on: Trypanosoma brucei rhodesiense; assay: Antitrypanosomal activity against Trypanosoma rhodesiense infections in mice, 6.6 mg/kg administered subcutaneously; type: functional; conditions: route subcutaneous; outline: as §3
Mus musculus [8] = assay: Antitrypanosomal activity was evaluated against Trypanosoma rhodesiense infections in mice, at dose 0.8mg/kg, administered subcutaneously
Mus musculus [9] = assay: Antitrypanosomal activity was evaluated against Trypanosoma rhodesiense infections in mice, at dose 13mg/kg, administered subcutaneously; type: functional; outline: as §3
Mus musculus [10] = assay: Antitrypanosomal activity was evaluated against Trypanosoma rhodesiense infections in mice, at dose 3.3 mg/kg, administered subcutaneously; type: functional; conditions: route subcutaneous; outline: as §3
Mus musculus [11] = assay: Antitrypanosomal activity was evaluated against Trypanosoma rhodesiense infections in mice, at dose 6.6 mg/kg, administered subcutaneously; type: functional; conditions: route subcutaneous; outline: as §3
Mus musculus [12] = assay: Antitrypanosomal activity was evaluated against Trypanosoma rhodesiense infections in mice, at dose 13 mg/kg, administered subcutaneously;Cures; type: functional; conditions: route subcutaneous; outline: as §1
Mus musculus [13] = assay: Antitrypanosomal activity was evaluated against Trypanosoma rhodesiense infections in mice, at dose 212 mg/kg, administered subcutaneously;Cures; type: functional; conditions: route subcutaneous; outline: as §1
Mus musculus [14] = assay: Antitrypanosomal activity was evaluated against Trypanosoma rhodesiense infections in mice, at dose 26 mg/kg, administered subcutaneously;Cures; type: functional; conditions: route subcutaneous; outline: as §1
Mus musculus [15] = assay: Antitrypanosomal activity was evaluated against Trypanosoma rhodesiense infections in mice, at dose 106 mg/kg, administered subcutaneously; Cures; type: functional; conditions: route subcutaneous; outline: as §1
Mus musculus [16] = assay: Antitrypanosomal activity was evaluated against Trypanosoma rhodesiense infections in mice, at dose 53 mg/kg, administered subcutaneously;Cures; type: functional; conditions: route subcutaneous; outline: as §1
Mus musculus [17] = assay: Antitrypanosomal activity was evaluated against Trypanosoma rhodesiense infections in mice, at dose 424 mg/kg, administered subcutaneously;Toxic; type: functional; conditions: route subcutaneous; outline: as §1
Mus musculus [18] = assay: (§4) Antitrypanosomal activity was evaluated against Trypanosoma rhodesiense infections in mice, at dose 212 mg/kg, administered subcutaneously; type: functional; conditions: route subcutaneous; outline: as §3
[19] = tested on: Trypanosoma brucei rhodesiense; assay: Anti-trypanosomal activity against Trypanosoma rhodesiense infections in mice, 26 mg/kg administered subcutaneously; type: functional; conditions: route subcutaneous; outline: as §3
[20] = tested on: Trypanosoma brucei rhodesiense; assay: Antitrypanosomal activity was evaluated against Trypanosoma rhodesiense infections in mice, at dose 424 mg/kg, administered subcutaneously; type: functional; conditions: route subcutaneous; outline: as §3
[21] = tested on: Trypanosoma brucei rhodesiense; assay: (§5) Antitrypanosomal activity was evaluated against Trypanosoma rhodesiense infections in mice, at dose 53 mg/kg, administered subcutaneously; type: functional; conditions: route subcutaneous; outline: as §3
Mus musculus [22] = assay: Antitrypanosomal activity was evaluated against Trypanosoma rhodesiense infections in mice, at dose 106 mg/kg, administered subcutaneously;cures; type: functional; conditions: route subcutaneous; outline: as §1
Mus musculus [23] = assay: Antitrypanosomal activity was evaluated against Trypanosoma rhodesiense infections in mice, at dose 26 mg/kg, administered subcutaneously;cures; type: functional; conditions: route subcutaneous; outline: as §1
Mus musculus [24] = assay: Antitrypanosomal activity was evaluated against Trypanosoma rhodesiense infections in mice, at dose 212 mg/kg, administered subcutaneously;Toxic; type: functional; conditions: route subcutaneous; outline: as §1
[25] = tested on: Trypanosoma brucei rhodesiense; assay: Antitrypanosomal activity against Trypanosoma rhodesiense infections in mice, 106 mg/kg administered subcutaneously; type: functional; conditions: route subcutaneous; outline: as §3
[26] = tested on: Trypanosoma brucei rhodesiense; assay: as §4; type: functional; conditions: route subcutaneous; outline: as §3
Mus musculus [27] = assay: Antitrypanosomal activity was evaluated against Trypanosoma rhodesiense infections in mice, at dose 212 mg/kg, administered subcutaneously; Cures; type: functional; conditions: route subcutaneous; outline: as §1
Mus musculus [28] = assay: (§6) Antitrypanosomal activity was evaluated against Trypanosoma rhodesiense infections in mice, at dose 26 mg/kg, administered orally; Cures; type: functional
Outline: (§7)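 Oral dosing of IUR/HA Swiss mice (six weeks old, 30-32 g) infected i.p. with Wellcome CT strain T. rhodesiense, with five mice per dose level. Survival was followed for 30 days. Deaths before day 4 were counted as toxic and 30-day survivors as cured. ΔMST is the difference in mean survival time between treated and control mice.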

Mus musculus [29] = assay: Antitrypanosomal activity was evaluated against Trypanosoma rhodesiense infections in mice, at dose 106 mg/kg, administered orally; Cures; type: functional; outline: as §7
Mus musculus [30] = assay: Antitrypanosomal activity was evaluated against Trypanosoma rhodesiense infections in mice, at dose 424 mg/kg, administered orally; Cures; type: functional; outline: as §7
Mus musculus [31] = assay: (§8) Antitrypanosomal activity was evaluated against Trypanosoma rhodesiense infections in mice, at dose 424 mg/kg, administered orally; type: functional; conditions: route oral, 424 mg/kg; outline: as §7
Mus musculus [32] = assay: Antitrypanosomal activity was evaluated against Trypanosoma rhodesiense infections in mice, at dose 106 mg/kg, administered orally; type: functional; conditions: route oral
Mus musculus [33] = assay: Antitrypanosomal activity was evaluated against Trypanosoma rhodesiense infections in mice, at dose 26 mg/kg, administered orally; type: functional; conditions: route oral
Mus musculus [34] = assay: as §6; type: functional; remark: listed apart in the source
Mus musculus [35] = assay: as §8; type: functional; conditions: route oral
Mus musculus [36] = assay: (§9) Antitrypanosomal activity was evaluated against Trypanosoma rhodesiense infections in mice, at dose 13 mg/kg, administered subcutaneously; type: functional; conditions: route subcutaneous; outline: as §3
Mus musculus [37] = assay: Antitrypanosomal activity was evaluated against Trypanosoma rhodesiense infections in mice, at dose 6.6 mg/kg, administered subcutaneously;Cures; type: functional; conditions: route subcutaneous; outline: as §1
Mus musculus [38] = assay: as §2; type: functional; conditions: route subcutaneous; outline: as §1
Mus musculus [39] = assay: Antitrypanosomal activity was evaluated against Trypanosoma rhodesiense infections in mice, at dose 424 mg/kg, administered subcutaneously;Cures; type: functional; conditions: route subcutaneous; outline: as §1
Mus musculus [40] = assay: Antitrypanosomal activity was evaluated against Trypanosoma rhodesiense infections in mice, at dose 6.6 mg/kg, administered subcutaneously;Toxic; type: functional; conditions: route subcutaneous; outline: as §1
Mus musculus [41] = assay: Antitrypanosomal activity was evaluated against Trypanosoma rhodesiense infections in mice, at dose 26 mg/kg, administered orally;Toxic; type: functional; conditions: in the assay text read “administered subcutaneously” for “administered orally”
Mus musculus [42] = assay: Antitrypanosomal activity was evaluated against Trypanosoma rhodesiense infections in mice, at dose 212 mg/kg, administered orally; type: functional; conditions: route oral
Mus musculus [43] = assay: Antitrypanosomal activity was evaluated against Trypanosoma rhodesiense infections in mice, at dose 53 mg/kg, administered orally; type: functional; conditions: route oral
Mus musculus [44] = assay: Antitrypanosomal activity was evaluated against Trypanosoma rhodesiense infections in mice, at dose 1.6 mg/kg, administered subcutaneously; Cures; type: functional; conditions: route subcutaneous; outline: as §1
Mus musculus [45] = assay: Antitrypanosomal activity was evaluated against Trypanosoma rhodesiense infections in mice, at dose 3.3 mg/kg, administered subcutaneously; Cures; type: functional; conditions: route subcutaneous; outline: as §1
Mus musculus [46] = assay: Antitrypanosomal activity was evaluated against Trypanosoma rhodesiense infections in mice, at dose 6.6 mg/kg administered subcutaneously; Cures; type: functional; conditions: route subcutaneous; outline: as §1
Mus musculus [47] = assay: as §5; type: functional; conditions: route subcutaneous; outline: as §1
Mus musculus [48] = assay: as §9; type: functional; conditions: route subcutaneous; outline: as §1; remark: listed apart in the source
Mus musculus [49] = assay: as §4; type: functional; conditions: route subcutaneous; outline: as §1; remark: listed apart in the source

CC1(C)N=C(N)N=C(N)N1c1cccc(NC(=O)Nc2cccc(N3C(N)=NC(N)=NC3(C)C)c2)c1.Cl.Cl
Toxic [1]: 5
Toxic (Mus musculus [2]): 3
Toxic [3]: 5
Toxic [4]: 5
Delta MST [5]: 0 days
Delta MST [6]: 0 days
Delta MST [7]: 0 days
Delta MST (Mus musculus [8]): 0.2 days

CC1(C)N=C(N)N=C(N)N1c1ccc(C(c2ccc(N3C(N)=NC(N)=NC3(C)C)cc2)c2ccc(N3C(N)=NC(N)=NC3(C)C)cc2)cc1.Cl.Cl
Toxic [1]: 5
Toxic [3]: 5
Toxic [4]: 5
Delta MST [5]: 0.1 days
Delta MST (Mus musculus [9]): 0.1 days
Delta MST (Mus musculus [10]): -0.1 days
Delta MST (Mus musculus [11]): -0.1 days

CC1(C)N=C(N)N=C(N)N1c1ccc(CCc2ccc(N3C(N)=NC(N)=NC3(C)C)cc2)cc1.Cl.Cl
Cures (Mus musculus [12]): 4
Cures (Mus musculus [13]): 3
Cures (Mus musculus [14]): 4
Cures (Mus musculus [15]): 5
Cures (Mus musculus [16]): 4
Toxic (Mus musculus [17]): 3
Delta MST (Mus musculus [18]): 3.8 days
Delta MST [19]: 7.7 days
Delta MST [6]: 3.2 days
Delta MST [20]: 0.2 days
Delta MST (Mus musculus [11]): 3.4 days
Delta MST [21]: 7.8 days

Cl.Cl.N=C(N)NC(=N)Nc1ccc(CCc2ccc(NC(=N)N=C(N)N)cc2)cc1
Cures (Mus musculus [13]): 2
Cures (Mus musculus [22]): 3
Cures (Mus musculus [23]): 1
Toxic [1]: 5
Toxic (Mus musculus [24]): 2
Delta MST [25]: 8 days
Delta MST [26]: 12 days
Delta MST [19]: 3 days
Delta MST [21]: 1.4 days

CC1(C)N=C(N)N=C(N)N1c1ccc(/N=N/c2ccc(N3C(N)=NC(N)=NC3(C)C)cc2)cc1.Cl.Cl
Cures (Mus musculus [27]): 4
Cures (Mus musculus [28]): 4 and 5
Cures (Mus musculus [29]): 4 and 5
Cures (Mus musculus [30]): 4
Toxic (Mus musculus [31]): 2 and 1
Delta MST [5]: 0 days
Delta MST (Mus musculus [32]): 5.9 days
Delta MST [26]: 0.9 days
Delta MST (Mus musculus [33]): 1 days
Delta MST (Mus musculus [34]): 1.9 days
Delta MST [6]: 0.2 days
Delta MST (Mus musculus [35]): 0.1 days
Delta MST [7]: 1 days
Delta MST (Mus musculus [36]): 1.6 days

CC1(C)N=C(N)N=C(N)N1c1ccc(Oc2ccc(N3C(N)=NC(N)=NC3(C)C)cc2)cc1.Cl.Cl
Cures (Mus musculus [12]): 2
Cures (Mus musculus [37]): 1
Toxic [1]: 5
Toxic (Mus musculus [38]): 5
Delta MST [19]: 5 days
Delta MST [6]: 4.2 days
Delta MST [7]: 5.3 days

CC1(C)N=C(N)N=C(N)N1c1ccc(CCc2cccc(N3C(N)=NC(N)=NC3(C)C)c2)cc1.Cl.Cl
Cures (Mus musculus [37]): 1
Cures (Mus musculus [39]): 1
Toxic (Mus musculus [2]): 1
Toxic (Mus musculus [40]): 1
Toxic (Mus musculus [41]): 5
Delta MST (Mus musculus [32]): 0.4 days
Delta MST (Mus musculus [42]): 1.8 days
Delta MST (Mus musculus [33]): 0 days
Delta MST (Mus musculus [35]): 3.7 days
Delta MST (Mus musculus [43]): 0.2 days
Delta MST (Mus musculus [10]): 1 days
Delta MST (Mus musculus [11]): 1.7 days

CC1(C)N=C(N)N=C(N)N1c1ccc(-c2ccc(N3C(N)=NC(N)=NC3(C)C)cc2)cc1.Cl.Cl
Cures (Mus musculus [44]): 1
Cures (Mus musculus [45]): 1
Cures (Mus musculus [46]): 4
Toxic (Mus musculus [47]): 5
Toxic [3]: 5
Toxic [4]: 5
Toxic (Mus musculus [48]): 5
Toxic (Mus musculus [49]): 5
Delta MST [5]: 3.7 days
Delta MST [6]: 9.2 days
Delta MST [7]: 7.8 days
